The list is not random: actives were taken first. Their share in the collection is about 1.8%.
NPY-Y1 PAM-ag: potentiates or activates human NPY-Y1 receptor | P25929 | NPY-Y1 expressing cells, potentiator/agonist activation | activation, % at 3.6 µM | 220,000 compounds, 0.37% hits; in the data active = activation above about 33%, passing the limit was not always enough;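 also: cells stimulated with NPY at EC10 then isoproterenol at EC100; 0% = low agonist plus stimulus and 100% = saturating agonist plus stimulus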
Target sequence (P25929 whole entry, looked up): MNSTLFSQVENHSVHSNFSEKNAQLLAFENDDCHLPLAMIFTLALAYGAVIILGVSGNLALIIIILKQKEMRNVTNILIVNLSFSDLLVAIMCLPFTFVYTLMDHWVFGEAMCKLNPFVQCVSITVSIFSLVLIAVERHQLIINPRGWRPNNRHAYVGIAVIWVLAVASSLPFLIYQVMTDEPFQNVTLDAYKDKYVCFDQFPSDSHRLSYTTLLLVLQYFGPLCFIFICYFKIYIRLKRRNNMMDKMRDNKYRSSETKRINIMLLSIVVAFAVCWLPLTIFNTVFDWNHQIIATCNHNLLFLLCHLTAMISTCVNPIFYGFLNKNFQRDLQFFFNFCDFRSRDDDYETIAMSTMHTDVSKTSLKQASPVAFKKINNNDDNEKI
NPY Y1 blocker: blocks the human neuropeptide Y Y1 receptor; 200,000 compounds, 1% hits; P25929; HEK293-CNG Y1 cells, membrane potential fluorescence; NPY at EC95, then isoproterenol; inhibition, % at 3.6 µM;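 active = inhibition above the campaign mean inhibition of all tested compounds plus 3 SD, cut at about 20% in these data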;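 also: 0% = DMSO wells given NPY plus isoproterenol and 100% = isoproterenol alone without NPY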
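System: HEK293 cells with Y1 receptor plus CNG channel / Probe or stimulus: NPY 25 nM then isoproterenol 1 µM plus Ro 20-1724 25 µM / Compound: one concentration, 3.6 µM, in 0.4% DMSO / Schedule: compound incubation 1 h at room temperature, readout 45 min post-stimulation / Measured by: membrane potential fluorescence / Read-out: % inhibition of NPY effect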
NPY-Y2 PAM-ag: potentiates or activates human NPY-Y2 receptor; cells expressing NPY-Y2, potentiator/agonist read-out; activation, % at 3.6 µM; 220,000 compounds, 0.45% hits; in the data active = activation above about 27%;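 also: cells stimulated with NPY near EC25 plus isoproterenol at EC100; 0% = vehicle plus submaximal agonist and 100% = vehicle plus saturating agonist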
NPY Y2 blocker: blocks the human neuropeptide Y Y2 receptor; NPY-Y2 expressing cells, antagonist mode; inhibition, % at 2.7 µM; 140,000 compounds, 0.99% hits; in the data active = inhibition above about 17%;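 also: 0% = vehicle with agonist challenge and 100% = reference antagonist with challenge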
* hit, by the source's call; . = no result shown.

SMILES | NPY-Y1 PAM-ag | NPY Y1 blocker | NPY-Y2 PAM-ag | NPY Y2 blocker
Cc1ccc(-n2nc(C)c3cc(C(=O)O)sc32)cc1 | -3.2 | 7.8 | 2.4 | 4.6
CC(C)(c1ccccc1)c1ccc(OCC(O)CNC2CCN(Cc3ccccc3)CC2)cc1 (stereo not given) | -24.5 | 21.4* | -8.3 | .
O=C(NC1CCCCCCC1)C1c2ccccc2C(=O)N1Cc1ccco1 (stereo not given) | 5.7 | 11.3 | -28.1 | 13.1
Cc1cc(C)n(-c2nnc(C)n2/N=C/c2cc(Br)ccc2OCc2ccccc2)n1 | 3.0 | 7.2 | -14.7 | 32.0*
c1ccc(CNc2nc(CN3CCOCC3)nc3scc(-c4ccccc4)c23)cc1 | -30.3 | 27.1* | -16.8 | 19.2*
O=C(NNC(=S)Nc1ccccc1C(F)(F)F)C1CC1 | 7.7 | . | -5.9 | .
CCO[C@H]1OC(C(=O)NCc2ccccc2)=C[C@@H](c2ccc(C(F)(F)F)cc2)[C@@H]1CCCO | 37.5* | -7.7 | 11.1 | .
OC(CNC1Cc2ccccc2C1)COc1ccc(F)cc1 (stereo not given) | 84.8* | . | 74.3* | .
Cc1cc(Cl)c(OCCOCCN2CCCCC2)c(Br)c1 | 9.7 | 3.6 | -5.1 | 3.3
N#C/C(=N\Nc1cccc([N+](=O)[O-])c1)C(=O)c1ccc(Br)cc1 | -3.1 | 5.4 | 12.2 | .
O=[N+]([O-])c1cc(/C=N/NC(=S)Nc2ccccc2Cl)ccc1Cl | 40.7* | -7.0 | 36.4* | .
Cc1ccc(-n2nnnc2SCC(=O)Nc2ccccc2N2CCCCC2)cc1C | 9.8 | 47.6* | -4.7 | 28.0*
Cc1ccc(C(=O)Nc2ccc(S(=O)(=O)NCc3ccco3)cc2)cc1 | 15.1 | 0.6 | -8.6 | 2.4
Cc1cnc(C(=O)Nc2ccccc2-c2ccc(C)o2)cn1 | 100.5* | 4.0 | 55.8* | 2.9
CSc1nnc2c3ccccc3n(Cc3ccccc3)c2n1 | 0.4 | 9.5 | -13.2 | 5.6
CCOc1ccccc1CN(CCc1ccc2c(c1)OCO2)Cc1ccccn1 | -24.3 | 30.0* | -7.8 | 15.3
COP(=O)(OC)C(Nc1ccc([N+](=O)[O-])cc1)c1ccccc1 (stereo not given) | 18.1 | . | -6.9 | .
Cc1[nH]c2ccccc2c1SCC(=O)O | -4.1 | 5.1 | 4.8 | 3.4
COc1ccc(-n2c(SCc3ccc([N+](=O)[O-])cc3)nnc2-c2ccccc2)cc1 | -98.2 | 99.2* | -6.4 | 111.7*
N#C/C(=C\C=C\c1ccccc1)C(=O)NCc1cccnc1 | 3.3 | 2.8 | 6.2 | .
O=C(C1CCN(Cc2ccc(F)cc2)CC1)N(CCc1ccccc1)Cc1ccccc1 | -29.0 | 21.3* | -9.3 | 23.6*
CCCCNc1cc(C)nc(NCc2ccccc2)n1 | -35.9 | 30.6* | -0.1 | 29.0*
CCOC(=O)c1ccccc1NC1CC(=O)N(c2ccccc2C)C1=O (stereo not given) | -8.6 | 9.8 | 10.4 | -0.1
CCCc1ccc(C(=O)NNc2ccc(F)cc2)cc1 | 51.4* | . | 45.9* | .
NC1=NC(=O)/C(=C\c2cc([N+](=O)[O-])ccc2Cl)S1 | 5.4 | 3.8 | 5.8 | .
SMILES | NPY-Y1 PAM-ag | NPY Y1 blocker | NPY-Y2 PAM-ag | NPY Y2 blocker
CCn1c2c(c(=N)c3c1CCC3)CCC2 | 4.4 | -1.6 | 18.1 | 1.9
CC(=O)/C=C(\C)N=Nc1c(O)[nH]c2ccccc12 | 26.3 | . | 16.4 | .
COc1cccc(CC2(CO)CCCN(Cc3cc(F)ccc3-n3cccn3)C2)c1 (stereo not given) | -5.2 | 18.7 | -2.4 | .
CC1CC(C)CN(c2ncc3c(n2)CC(c2ccccc2)CC3=O)C1 (stereo not given) | -14.4 | 30.8* | -10.5 | 23.7*
Clc1cccc(-c2nnc(SCc3nc4ccccc4[nH]3)n2Cc2ccco2)c1 | -26.9 | 14.1 | -36.9 | 4.0
Cc1ccc(-n2c(-c3ccc(Br)cc3)c[n+]3c2CCc2ccc4cccnc4c2-3)cc1 | -74.1 | 54.2* | -28.6 | 69.6*
Cc1ccc(C)c(-n2cc(CN3CCCN(C=O)CC3)c(-c3ccccc3)n2)c1 | -3.4 | 5.1 | -6.0 | .
CCCc1[nH][nH]c(=O)c1C(c1cccc(Cl)c1)C(C#N)C#N (stereo not given) | -28.6 | 50.4* | -7.6 | 57.8*
CCCOc1nc(C)cc(COC)c1C(N)=O | 12.3 | -3.1 | 18.9 | .
C[C@H]1CC[C@H]2C(=O)N3[C@H](c4cccc(N5CCCC5=O)c4)[C@@H](C)CC[C@H]3C(=O)N2[C@@H]1c1cccc(N2CCCC2=O)c1 | 0.1 | -5.4 | -0.3 | -0.3
COC(=O)CSc1nnc(-c2ccc(NS(=O)(=O)c3ccccc3)cc2)o1 | 39.5* | -17.5 | 90.9* | -2.5
C(=C\c1ccccc1)/CSc1nnc(-c2ccccn2)n1Cc1ccco1 | -56.3 | 21.4* | -11.4 | 19.8*
CCOc1ccc(OCC(O)CNC2CCN(Cc3ccccc3)CC2)cc1 (stereo not given) | -81.6 | 29.9* | -15.8 | 19.4*
O=C(c1ccccc1)N(NC(=O)C(O)(c1ccccc1)c1ccccc1)c1cccc(F)c1 | -44.2 | 53.4* | -3.9 | 31.1*
O=C(/C=C/c1cccs1)N1CCN(c2ccccc2)CC1 | -1.1 | 4.0 | -7.5 | .
CCOC(=O)/C=C/C(=O)Nc1ccccc1C(=O)NC1CCCCC1 | -31.1 | 2.1 | -3.4 | -0.2
CCCCC[C@H](O)/C=C/[C@@H]1[C@@H](C/C=C\CCCC(=O)OC)[C@@H](O)C[C@H]1O | -65.3 | 63.1* | -23.1 | 20.1*
Fc1ccc(C(c2nnnn2C2CCCC2)N(Cc2ccco2)CC2CCCO2)cc1 (stereo not given) | -6.4 | 31.7* | 4.5 | 43.2*
CC(=O)Nc1ccc(C(=O)NCC(=O)OCc2c(F)cccc2Cl)cc1 | -8.5 | -2.3 | -1.9 | .
O=C(NCc1ccco1)c1ccc(-c2csnn2)cc1 | -0.5 | . | 15.2 | .
Cc1c([N+](=O)[O-])c(C(=O)N2CCCC2)nn1C | 15.8 | 4.5 | -3.2 | 0.3
CC1OC(Nc2cccc3ccccc23)C(O)C(O)C1O (stereo not given) | -11.2 | 0.1 | 6.8 | 1.8
CN1N=C2c3ccccc3CCC2C1c1ccc(Cl)cc1 (stereo not given) | -17.0 | . | 4.0 | .
COC(=O)Cc1cc(OC)c(OC)cc1S(=O)(=O)N(C)C | -11.1 | 3.4 | -8.7 | .
Cc1ccc(C(O)(C(=O)NN(C(=O)c2ccccc2)c2ccccc2)c2ccc(C)cc2)cc1 | -16.4 | 59.5* | 3.0 | 48.3*
SMILES | NPY-Y1 PAM-ag | NPY Y1 blocker | NPY-Y2 PAM-ag | NPY Y2 blocker
CC(=O)c1ccc(OCC(O)CN2CCN(Cc3ccccc3)CC2)cc1 (stereo not given) | -16.2 | 2.0 | 9.3 | 3.7
COC(=O)CNC(c1ccccc1)c1cc(Br)ccc1NC(=O)CNC(=O)OCc1ccccc1 (stereo not given) | 1.1 | 25.0* | -5.2 | 29.4*
O=[N+]([O-])c1ccc(S(=O)(=O)Nc2nc3ccccc3nc2Nc2ccccc2)cc1 | 26.1 | -2.8 | 0.9 | .
OC(CNCc1ccccc1F)(c1ccc(F)cc1)c1ccc(F)cc1 | -26.3 | 17.3 | -2.4 | .
CCc1ccc(-c2nc(CN3CCC(C(=O)N4CCN(c5ccccc5)CC4)CC3)c(C)o2)cc1 | -74.8 | 46.5* | -27.6 | 31.1*
Cc1ccc(OCC(=O)Nc2ccc([N+](=O)[O-])cn2)cc1C | -32.6 | 24.5* | -8.2 | 9.1
O=C(N=Nc1c(O)[nH]c2ccc(Cl)cc12)c1cc(-c2cccs2)nc2ccccc12 | -5.2 | 3.9 | -7.5 | -0.3
O=C(O)c1cccc(-n2cccc2/C=C/[N+](=O)[O-])c1 | 20.5 | . | 9.0 | .
